# RAM network inh – inhibitors of the yeast RAM network. actives 1.8% (n = 190,000). S. cerevisiae dse1pr::URA3 reporter, 5-FOA growth OD615, 2 d; analog-sensitive cbk1-as2 kinase mutant strain. inhibition, % at 50 µM;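 active = inhibition above a set limit, 3 SD over mean compound inhibition, cut at about 8.4% in these data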;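 note: 0% = DMSO-only wells with no growth and 100% = 10 µM 1-NA-PP1 full growth; inhibition rescues growth on 5-FOA so higher OD means more RAM inhibition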
# Measles CPE – protection of cells from measles virus; AID 841; actives 1.5% (n = 140,000); Measles virus-infected cells, CPE protection, absorbance; protection (pct of control), % at 4 µM; in the data active = protection mostly above about 24%, no sharp cut-off; inactive = mostly below about 26%
# Yeast growth inh – chemicals that inhibit yeast BB579 growth in restrictive medium (lifespan-shortening candidates) | S. cerevisiae BB579 growth, OD615, 48 h | inhibition, % at 10 µM | actives 0.51% (n = 140,000) | AID 804;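 active = inhibition above a set limit, 3 SD over the mean compound inhibition, cut at about 44% in these data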
#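 Material: Saccharomyces cerevisiae DeaD strain BB579, replicative lifespan model yeast; buffer or medium: CSMM-D restrictive synthetic medium containing dextrose (glucose); compound: 10 µM single dose, DMSO 0.25%; timing: 48 h compound exposure at 30 °C after 4 h preincubation; signal: turbidity as optical density at 615 nm; benchmarks: positive control amphotericin B 10 µg/mL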
# Yeast lifespan up – yeast lifespan extension; S. cerevisiae growth with nicotinamide, OD615; deaD strain in restrictive glucose medium; inhibition of the nicotinamide effect, % at 10 µM; actives 0.68% (n = 130,000);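 active = inhibition above a set limit, placed 3 SD over the median of all compounds, cut at about 26% in these data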;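 note: 0% = nicotinamide-treated wells and 100% = cells grown without nicotinamide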
#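 System: Modified budding yeast, DeaD strain | Buffer or medium: Restrictive glucose medium | Also added: 1.5 mM nicotinamide | Doses: 10 µM single point, 0.25% DMSO | Schedule: 48 h compound exposure at 30 °C, humidified | Detection: Absorbance at 615 nm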
# Phagocytosis inh – inhibitors of macrophage phagocytosis; actives 0.07% (n = 110,000); J774A.1 macrophage IgG-bead phagocytosis, imaging; AID 1029; inhibition, % at 5 µM;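 active = inhibition above the mean of the plate negative controls plus 5 SD, cut at about 13% in these data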;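 note: phagocytic index as fraction of beads internalized from green versus red external bead signal; plate controls were DMSO negative control for no effect and cytochalasin-D positive control for full effect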
# RAM 5-FOA – restores 5-FOA growth of efflux-deficient yeast; AID 1305; 1,200 tested, under 10 active; S. cerevisiae efflux-deficient reporter strain, 5-FOA growth OD615, 2 days; shares compounds with RAM network inh; max inhibition, %; call rule not given here;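 note: plate controls were vehicle for no effect and reference inhibitor for full effect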
# Active calls of the source: *; nt = no result shown. The list is not random: actives were taken first. Their share in the collection is about 3.6%.
SMILES,RAM network inh,Measles CPE,Yeast growth inh,Yeast lifespan up,Phagocytosis inh,RAM 5-FOA
Cc1cccc(C)c1OCC(O)Cn1c2ccccc2c2ccccc21 (stereo not given),15.2*,25.0,-34.4,-5.2,-4.7,6.8
CCCOc1ccc(Cc2c(Cl)nc(SC)nc2N(C)C)cc1,1.2,5.3,-24.7,0.5,-12.9,nt
Nc1ccc(C(=O)c2cccs2)cc1[N+](=O)[O-],13.0*,nt,nt,nt,nt,12.9
CCCCCCN(C(=O)CCCCCN1C(=O)NC(c2ccc(-c3ccccc3)cc2)C(C(=O)OCc2ccccc2)=C1C)C(C(=O)NCCCC)c1ccc(OCC(=O)OC)cc1 (stereo not given),13.1*,27.6,-19.1,4.0,nt,6.1
COc1cccc(N/C(SCc2ccccc2C)=C(/C#N)C(=O)NCc2cccs2)c1,19.7*,20.6,-66.2,4.4,-2.5,4.3
COc1ccc(-c2cn(/N=C/c3ccc(Cl)cc3Cl)c(N)n2)cc1,3.0,19.9,-38.8,-17.3,-0.8,nt
CCN(CC)C(=O)c1c(C)[nH]c(=S)c(C#N)c1-c1ccco1,-0.1,nt,nt,nt,nt,nt
Cc1ccc(/C=C2/Sc3ccccc3N(CC(=O)NCCCOC(C)C)C2=O)cc1,12.8*,4.7,-39.6,2.7,-10.7,3.8
CCCc1nn(C)c(C(=O)Nc2ccc(Cl)cc2)c1Cl,2.7,5.0,-7.4,0.0,-7.5,nt
COc1ccc(NC2=C(Cl)C(=O)N(CCc3ccccc3)C2=O)c(OC)c1,16.2*,3.6,-38.9,21.0,nt,5.6
O=C1Cn2c(nc3ccccc32)N1c1cccc(C(F)(F)F)c1,0.2,22.9,-42.5,-7.5,-1.1,nt
C/C(=N\Nc1nc2c(s1)CCCC2)c1ccc(Cl)cc1,12.6*,30.8,25.2,-24.6,nt,1.4
O=C(NCc1ccc(F)cc1)c1ccc(S(=O)(=O)Nc2cccc(C(F)(F)F)c2)cc1,12.6*,5.8,-21.6,3.7,nt,1.8
COc1ccc(CCNC(=O)CCc2ccc(S(=O)(=O)NCC(C)C)cc2)cc1,2.3,10.4,-12.2,1.2,-2.1,nt
CC(=O)N/C(=C\c1ccc(C)cc1)C(=O)O,1.2,nt,nt,nt,nt,nt
CCOC(=O)C1=NN(c2ccc(C)cc2)CC1C(=O)OC (stereo not given),-0.1,20.3,-41.8,-2.1,-8.5,nt
C=CCN(CC=C)S(=O)(=O)c1ccc(NC(=S)NC(=O)c2ccc(-c3ccccc3)cc2)cc1,17.1*,12.9,-26.5,-3.2,-0.8,4.2
COc1ccc(C(=O)/C=C/C(=O)N(CC(=O)NCCC(C)C)Cc2cccs2)c(O)c1,11.8*,nt,nt,nt,nt,6.6
CCCn1c2c(c(O)c(C(=O)Nc3ccccc3)c1=O)CCCC2,11.5*,3.0,-10.7,-8.6,-1.7,7.4
CCOc1ccc2ncc(S(=O)(=O)c3ccccc3)c(N3CCN(c4ccc(OC)cc4)CC3)c2c1,2.6,11.8,-33.0,-0.2,-2.8,nt
O=C(c1cnc(-c2ccccc2)s1)c1ccc(Cl)cc1Cl,13.1*,4.3,-60.0,-13.0,nt,2.3
COc1ccc(CN2C(=O)c3ccccc3C2C(=O)NC2CCC(C)CC2)c(OC)c1 (stereo not given),4.2,nt,nt,nt,nt,nt
NC(=O)N/N=C\c1cc(Br)ccc1O,0.7,8.9,-49.9,17.9,-6.5,nt
O=C1c2ccccc2C(=O)N1CCCCN(C(=O)c1ccc(Cl)s1)c1ccc(Cl)cc1,11.5*,23.1,-34.2,13.4,-7.9,3.6
CN(CCc1cnn(C)c1)Cc1nc(CC2CC2)no1,0.8,nt,nt,nt,nt,nt
SMILES,RAM network inh,Measles CPE,Yeast growth inh,Yeast lifespan up,Phagocytosis inh,RAM 5-FOA
CN(C)S(=O)(=O)c1ccc(NC(=O)C2CC3C=CC2C3)cc1 (stereo not given),1.0,9.7,-18.7,0.5,-11.2,nt
COC12NC(=O)N(C)C1(OC)C(=O)N(C)C(=O)N2C (stereo not given),1.4,5.4,22.0,1.2,-0.8,nt
CC(C)CSc1nc(N2CCOCC2)c2c(c1C#N)CC(C)(C)SC2,21.6*,20.5,-31.5,-4.4,-0.4,3.5
Cc1ccc(/C=C2\SC(=S)N(CCCC(=O)Nc3ccccn3)C2=O)cc1,4.1,7.5,-50.9,3.8,nt,nt
Cc1ccc(NC(=O)COc2ccc(CCO)cc2-n2nc3ccccc3n2)cc1C,11.8*,3.9,-26.4,-1.1,-11.3,8.4
CC1(C)CC(=O)C2=C(C1)c1c(ccc3ccccc13)NC2c1cc([N+](=O)[O-])cc([N+](=O)[O-])c1O (stereo not given),2.8,nt,nt,nt,nt,nt
COc1cc(/C=N/NC(=O)C2C3CCCCC32C)cc(Br)c1O (stereo not given),0.5,10.7,-33.0,5.9,-8.5,nt
CCC(C)NS(=O)(=O)c1ccc(S(=O)(=O)N(CCc2ccc(OC)c(OC)c2)Cc2cccs2)cc1 (stereo not given),15.0*,19.6,-20.0,2.1,nt,2.2
CCOC(=O)c1sc(-c2ccccc2)cc1NC(=O)c1ccc(S(=O)(=O)N(CCOC)CCOC)cc1,18.2*,3.9,-31.0,8.5,-2.2,3.4
O=C(Nc1ccc(NC(=O)c2cccs2)cn1)c1ccccc1,1.7,nt,nt,nt,nt,nt
Cc1cc(Cl)c(S(=O)(=O)N2CCN(c3ccccn3)CC2)cc1OCC(N)=O,1.9,nt,nt,nt,nt,nt
Cc1n(C)c2cc(Cl)ccc2[n+]1Cc1ccccc1,2.6,nt,nt,nt,nt,nt
Cc1cccc(NC(=O)CSc2nc(C)c(Cc3ccccc3)c(=O)[nH]2)c1C,2.1,nt,nt,nt,nt,nt
CCc1cc2c(=O)n(Cc3ccco3)c(SCc3c(C)noc3C)nc2s1,13.4*,8.8,-49.2,-3.4,-1.2,7.0
O=C(CSc1cccc2cccc(Cl)c12)NCc1cccs1,1.0,5.0,-22.8,0.8,-0.2,nt
O=C(CC12CC3CC(CC(C3)C1)C2)NC(=S)NCc1ccco1,14.8*,nt,nt,nt,nt,2.9
COc1ccc(-c2ccc(SCC(=O)NCc3ccc4c(c3)OCO4)nn2)cc1OC,12.0*,nt,nt,nt,nt,5.5
Cc1ccc(-c2cc(C(=O)NCCc3ccccn3)c3ccccc3n2)c(C)c1,0.9,6.3,-8.6,-4.2,-10.8,nt
O=C(COc1ncnc2c(Cl)cc(Cl)cc12)Nc1cc([N+](=O)[O-])ccc1Cl,1.5,4.3,-64.4,1.8,-6.3,nt
CC(C)CCn1c(O)c(N=Nc2ccccn2)c2ccccc21,7.4,8.6,-17.4,-2.0,-7.1,nt
Cc1ccc(/C=C/C(=O)OCC(=O)Nc2cccc(S(=O)(=O)N(C)C)c2)o1,3.0,6.7,-51.6,7.3,6.5,nt
Cc1ccc(Oc2ccc(NC(=O)CCC(=O)OCC(=O)c3cccs3)cc2)cc1C,12.8*,17.6,-46.0,-5.1,-3.6,2.7
O=C(CC1SC(=Nc2ccc(OC(F)F)cc2)N(CCC2=CCCCC2)C1=O)Nc1ccccc1F (stereo not given),11.5*,6.8,-13.2,0.9,nt,1.8
N#CCc1ccc(NS(=O)(=O)c2cccs2)cc1,1.0,7.0,-26.6,nt,-0.1,nt
O=C(CCCOc1ccc(Cl)cc1Cl)N/N=C/c1ccccc1,12.3*,8.4,-40.4,-2.6,-9.0,1.9
N#Cc1c(-c2ccco2)c2c([nH]c1=S)CCCC2,0.9,8.5,-37.7,-17.2,0.5,nt
Cc1ccc(C(=O)Nc2ccc(C(=O)O)cc2)cc1S(=O)(=O)NCc1ccccc1,12.9*,nt,nt,nt,nt,3.3
Cc1ccc(N/N=C/c2c(C)c(C#N)c(=O)n(C)c2O)cc1C,13.1*,nt,nt,nt,nt,1.7

# Screens (PubChem)
